Experimental data reported in ChEMBL document CHEMBL4680183, “1,2,3-Triazole-Chalcone hybrids: Synthesis, in vitro cytotoxic activity and mechanistic investigation of apoptosis induction in multiple myeloma RPMI-8226” (Eur J Med Chem, 2020).
Each block holds one compound with its values, some of them ahead of it.

What was measured:
[1] = target: Histone deacetylase 1 (Homo sapiens, UniProt Q13547); assay: Inhibition of HDAC1 in human RPMI-8226 cells incubated for 2 hrs by ELISA; assay type: cell-based
Sequence of Histone deacetylase 1 (Q13547 whole entry): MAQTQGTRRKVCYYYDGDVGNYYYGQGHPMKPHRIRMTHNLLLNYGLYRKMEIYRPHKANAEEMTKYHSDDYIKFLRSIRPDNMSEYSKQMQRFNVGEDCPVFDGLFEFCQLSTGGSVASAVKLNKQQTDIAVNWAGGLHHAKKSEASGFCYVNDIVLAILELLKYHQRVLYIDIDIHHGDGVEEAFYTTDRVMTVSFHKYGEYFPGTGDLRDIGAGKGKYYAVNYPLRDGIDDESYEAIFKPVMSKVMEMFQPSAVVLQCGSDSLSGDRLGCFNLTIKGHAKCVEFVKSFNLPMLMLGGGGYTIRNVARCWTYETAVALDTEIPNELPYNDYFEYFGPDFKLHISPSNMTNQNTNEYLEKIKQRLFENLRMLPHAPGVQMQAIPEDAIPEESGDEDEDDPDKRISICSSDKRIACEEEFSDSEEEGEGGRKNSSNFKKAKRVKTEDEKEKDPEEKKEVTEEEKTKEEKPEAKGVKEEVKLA
Procedure, shortened: (§1)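 Target levels measured by ELISA kits in RPMI-8226 cells. Cells were seeded and grown 24 h at 37 °C, then exposed 72 h to a semi-log series of concentrations. Sample was incubated 2 h at 37 °C, followed by detection reagents A and B (1 h each), TMB substrate and stop solution, with OD read at 450 nm. IC50 was taken from sigmoidal dose-response nonlinear regression of % activity.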

[2] = target: Histone deacetylase 2 (Homo sapiens, UniProt Q92769); assay: Inhibition of HDAC2 in human RPMI-8226 cells incubated for 2 hrs by ELISA; assay type: cell-based; procedure, shortened: as §1
Sequence of Histone deacetylase 2 (Q92769 whole entry): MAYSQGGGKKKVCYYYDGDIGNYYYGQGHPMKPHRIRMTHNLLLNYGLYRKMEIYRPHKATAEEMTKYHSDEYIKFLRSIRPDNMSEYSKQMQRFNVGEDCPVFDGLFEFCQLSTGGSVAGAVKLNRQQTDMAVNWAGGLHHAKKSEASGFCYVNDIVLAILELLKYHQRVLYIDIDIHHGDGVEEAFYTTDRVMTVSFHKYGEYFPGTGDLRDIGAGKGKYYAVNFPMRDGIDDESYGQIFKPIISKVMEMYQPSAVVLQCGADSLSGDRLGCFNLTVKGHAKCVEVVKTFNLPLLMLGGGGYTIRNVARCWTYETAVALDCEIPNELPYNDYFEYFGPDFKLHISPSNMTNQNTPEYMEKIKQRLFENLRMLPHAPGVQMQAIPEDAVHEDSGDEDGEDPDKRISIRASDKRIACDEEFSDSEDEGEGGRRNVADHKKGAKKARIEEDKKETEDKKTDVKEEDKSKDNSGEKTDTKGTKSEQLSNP

[3] = target: Histone deacetylase 3 (Homo sapiens, UniProt O15379); assay: Inhibition of HDAC3 in human RPMI-8226 cells incubated for 2 hrs by ELISA; assay type: cell-based; procedure, shortened: as §1
Sequence of Histone deacetylase 3 (O15379 whole entry): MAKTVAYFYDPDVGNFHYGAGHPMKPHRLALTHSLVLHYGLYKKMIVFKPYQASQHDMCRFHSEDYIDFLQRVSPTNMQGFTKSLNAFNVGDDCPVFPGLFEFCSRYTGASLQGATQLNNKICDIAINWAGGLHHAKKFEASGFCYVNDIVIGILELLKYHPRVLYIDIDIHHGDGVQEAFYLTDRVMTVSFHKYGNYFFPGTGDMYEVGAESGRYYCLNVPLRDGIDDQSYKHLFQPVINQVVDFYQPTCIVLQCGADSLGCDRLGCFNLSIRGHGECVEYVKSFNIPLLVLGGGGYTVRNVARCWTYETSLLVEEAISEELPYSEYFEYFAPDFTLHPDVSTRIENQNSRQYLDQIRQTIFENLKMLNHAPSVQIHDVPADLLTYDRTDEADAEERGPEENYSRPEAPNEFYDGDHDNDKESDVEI

[4] = target: T1, Histone deacetylase 8 (Homo sapiens, UniProt Q9BY41); assay: Inhibition of HDAC8 in human RPMI-8226 cells incubated for 2 hrs by ELISA; assay type: cell-based; procedure, shortened: as §1
T1 sequence (Q9BY41 whole entry): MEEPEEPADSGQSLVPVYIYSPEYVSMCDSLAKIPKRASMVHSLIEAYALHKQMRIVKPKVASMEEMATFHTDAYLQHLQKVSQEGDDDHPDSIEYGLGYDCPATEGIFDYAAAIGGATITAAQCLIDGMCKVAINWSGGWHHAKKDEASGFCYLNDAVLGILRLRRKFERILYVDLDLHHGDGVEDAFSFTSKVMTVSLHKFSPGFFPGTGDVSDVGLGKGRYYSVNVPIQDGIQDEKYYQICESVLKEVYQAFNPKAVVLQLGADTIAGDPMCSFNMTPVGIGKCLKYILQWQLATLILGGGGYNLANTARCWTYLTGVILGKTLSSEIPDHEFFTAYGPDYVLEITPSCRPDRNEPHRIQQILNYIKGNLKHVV

[5] = target: Epidermal growth factor receptor (Homo sapiens, UniProt P00533); assay: Inhibition of EGFR in human RPMI-8226 cells incubated for 2 hrs by ELISA; assay type: cell-based
Sequence of Epidermal growth factor receptor (P00533 whole entry): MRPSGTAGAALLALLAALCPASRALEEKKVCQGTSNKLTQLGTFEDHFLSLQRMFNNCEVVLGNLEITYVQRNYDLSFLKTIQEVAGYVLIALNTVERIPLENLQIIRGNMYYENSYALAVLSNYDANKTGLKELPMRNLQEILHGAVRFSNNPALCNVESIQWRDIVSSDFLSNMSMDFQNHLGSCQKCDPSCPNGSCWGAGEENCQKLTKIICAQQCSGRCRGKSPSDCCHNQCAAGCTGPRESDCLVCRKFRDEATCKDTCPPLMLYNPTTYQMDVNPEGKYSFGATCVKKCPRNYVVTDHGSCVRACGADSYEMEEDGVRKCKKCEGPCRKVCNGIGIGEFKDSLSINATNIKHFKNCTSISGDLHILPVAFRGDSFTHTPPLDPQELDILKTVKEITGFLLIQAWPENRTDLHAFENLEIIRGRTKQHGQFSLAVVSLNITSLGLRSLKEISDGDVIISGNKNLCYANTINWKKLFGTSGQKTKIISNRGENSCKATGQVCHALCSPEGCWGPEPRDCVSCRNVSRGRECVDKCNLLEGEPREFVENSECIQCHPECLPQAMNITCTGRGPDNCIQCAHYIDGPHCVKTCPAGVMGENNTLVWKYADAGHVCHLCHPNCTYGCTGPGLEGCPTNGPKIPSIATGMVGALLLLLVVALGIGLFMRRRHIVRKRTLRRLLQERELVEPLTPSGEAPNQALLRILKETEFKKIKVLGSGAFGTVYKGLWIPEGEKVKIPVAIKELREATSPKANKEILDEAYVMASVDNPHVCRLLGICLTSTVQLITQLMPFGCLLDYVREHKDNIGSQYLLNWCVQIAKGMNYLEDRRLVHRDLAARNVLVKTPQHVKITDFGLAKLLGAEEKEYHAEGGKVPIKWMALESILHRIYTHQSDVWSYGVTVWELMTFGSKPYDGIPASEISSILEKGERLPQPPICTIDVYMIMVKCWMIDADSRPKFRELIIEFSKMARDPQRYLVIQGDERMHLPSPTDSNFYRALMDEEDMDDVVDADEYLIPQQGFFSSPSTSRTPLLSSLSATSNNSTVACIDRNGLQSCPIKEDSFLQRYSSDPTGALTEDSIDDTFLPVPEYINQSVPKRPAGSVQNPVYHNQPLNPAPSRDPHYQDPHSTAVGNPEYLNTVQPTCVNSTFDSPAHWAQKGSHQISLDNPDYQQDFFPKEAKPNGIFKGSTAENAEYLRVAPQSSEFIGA

[6] = target: Vascular endothelial growth factor receptor 2 (Homo sapiens, UniProt P35968); assay: Inhibition of VEGFR2 in human RPMI-8226 cells incubated for 2 hrs by ELISA; assay type: cell-based
Sequence of Vascular endothelial growth factor receptor 2 (P35968 whole entry): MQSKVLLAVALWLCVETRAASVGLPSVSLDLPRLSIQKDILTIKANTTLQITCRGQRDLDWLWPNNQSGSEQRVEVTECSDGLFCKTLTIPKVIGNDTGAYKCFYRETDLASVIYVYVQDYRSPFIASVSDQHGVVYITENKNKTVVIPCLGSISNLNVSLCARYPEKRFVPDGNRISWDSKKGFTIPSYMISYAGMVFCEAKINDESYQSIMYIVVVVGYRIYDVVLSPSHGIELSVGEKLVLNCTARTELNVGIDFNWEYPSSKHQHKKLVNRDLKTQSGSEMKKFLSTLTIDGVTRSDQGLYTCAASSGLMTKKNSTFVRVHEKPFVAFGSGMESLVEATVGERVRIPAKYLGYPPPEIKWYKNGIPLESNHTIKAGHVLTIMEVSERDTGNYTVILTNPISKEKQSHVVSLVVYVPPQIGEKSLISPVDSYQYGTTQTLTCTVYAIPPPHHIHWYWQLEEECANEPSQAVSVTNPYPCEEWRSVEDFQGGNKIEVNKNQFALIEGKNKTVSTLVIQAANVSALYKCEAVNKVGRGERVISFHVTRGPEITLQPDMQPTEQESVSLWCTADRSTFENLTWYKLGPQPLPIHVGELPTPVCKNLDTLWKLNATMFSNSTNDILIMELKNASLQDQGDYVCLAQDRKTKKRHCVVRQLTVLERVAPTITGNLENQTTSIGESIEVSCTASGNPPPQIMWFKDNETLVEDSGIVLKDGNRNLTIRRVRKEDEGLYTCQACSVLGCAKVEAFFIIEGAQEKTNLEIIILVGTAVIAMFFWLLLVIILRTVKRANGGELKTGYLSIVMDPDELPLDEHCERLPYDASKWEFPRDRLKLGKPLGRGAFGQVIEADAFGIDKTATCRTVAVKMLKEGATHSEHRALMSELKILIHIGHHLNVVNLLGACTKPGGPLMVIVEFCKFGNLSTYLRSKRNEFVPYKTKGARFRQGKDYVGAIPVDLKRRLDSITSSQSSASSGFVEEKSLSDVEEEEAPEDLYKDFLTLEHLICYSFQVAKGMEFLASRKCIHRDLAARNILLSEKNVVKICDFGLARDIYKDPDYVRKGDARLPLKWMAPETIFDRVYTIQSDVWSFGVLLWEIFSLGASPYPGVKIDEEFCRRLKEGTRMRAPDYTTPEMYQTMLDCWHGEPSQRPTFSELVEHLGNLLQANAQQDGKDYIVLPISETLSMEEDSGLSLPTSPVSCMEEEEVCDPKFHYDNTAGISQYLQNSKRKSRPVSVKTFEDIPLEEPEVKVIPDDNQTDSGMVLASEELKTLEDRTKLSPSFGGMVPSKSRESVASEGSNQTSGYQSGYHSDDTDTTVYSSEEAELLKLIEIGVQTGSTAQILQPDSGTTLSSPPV

[7] = target: Tubulin; assay: Inhibition of Tubulin in human RPMI-8226 cells incubated for 2 hrs by ELISA; assay type: cell-based; procedure, shortened: as §1
[8] = system: RPMI-8226; assay: Induction of ROS accumulation in human RPMI-8226 cells incubated for 2 hrs by ELISA (reference value: 26.06 +/- […]); assay type: functional
[9] = system: RPMI-8226; assay: Induction of apoptosis in human RPMI-8226 cells assessed as BAX level incubated for 24 hrs by ELISA (reference value: 56 +/- […]); assay type: functional
[10] = system: RPMI-8226; assay: Induction of apoptosis in human RPMI-8226 cells assessed as Bcl-2 level incubated for 24 hrs by ELISA (reference value: 4.857 +/- […]); assay type: functional
[11] = system: RPMI-8226; assay: Induction of apoptosis in human RPMI-8226 cells assessed as PARP-1 level incubated for 24 hrs by ELISA (reference value: 0.151 +/- […]); assay type: functional
[12] = system: RPMI-8226; assay: Induction of apoptosis in human RPMI-8226 cells assessed as Caspase-3 level incubated for 24 hrs by ELISA (reference value: 35.3 pg/ml); assay type: functional
[13] = system: RPMI-8226; assay: Induction of apoptosis in human RPMI-8226 cells assessed as Caspase-7 level incubated for 24 hrs by ELISA (reference value: 0.359 +/- 0.016 ng/ml); assay type: functional
[14] = system: RPMI-8226; assay: Induction of apoptosis in human RPMI-8226 cells assessed as Caspase-9 level incubated for 24 hrs by ELISA (reference value: 1.63 +/- […]); assay type: functional

IC50 [1]: 1530 nM | IC50 [2]: 2900 nM | IC50 [3]: 3000 nM | IC50 [4]: 47 nM | IC50 [5]: 36 nM | IC50 [6]: 388 nM | IC50 [7]: 9.77 nM
Structure (SMILES): COc1ccc(/C=C/C(=O)c2nnn(-c3ccc(Cl)cc3)c2C)cc1OC

IC50 [1]: 620 nM | IC50 [2]: 800 nM | IC50 [3]: 1180 nM | IC50 [4]: 72 nM
Structure (SMILES): CC(C)C[C@H](NC(=O)[C@H](Cc1ccccc1)NC(=O)c1cnccn1)B(O)O [BORTEZOMIB]

Structure (SMILES): COc1cc2ncnc(Nc3ccc(F)c(Cl)c3)c2cc1OCCCN1CCOCC1 [GEFITINIB]
Activity [8]: 80.92 pg/mL

Structure (SMILES): CN[C@@H]1C[C@H]2O[C@@](C)([C@@H]1OC)n1c3ccccc3c3c4c(c5c6ccccc6n2c5c31)C(=O)NC4 [STAUROSPORINE]
Activity [9]: 336.16 pg/mL | Activity [10]: 0.4081 ng/mL | Activity [11]: 0.245 ng/mL | Activity [12]: 449.8 pg/mL | Activity [13]: 1.508 ng/mL | Activity [14]: 24.97 ng/mL
